Source: ChEMBL document CHEMBL4373711, “Development of 3,5-Dinitrophenyl-Containing 1,2,4-Triazoles and Their Trifluoromethyl Analogues as Highly Efficient Antitubercular Agents Inhibiting Decaprenylphosphoryl-β-d-ribofuranose 2'-Oxidase” (J Med Chem, 2019)
≈ marks a conversion by molar mass, not a printed value. Calls of active or inactive are those of the source. The calls are words filed in the database; no cut-off is given here.

Tests used:
[1] = test system: Mycobacterium tuberculosis; experiment: Antimycobacterial activity against XDR Mycobacterium tuberculosis Praha 131 after 14 days; format: functional; details: for MIC99: Praha 131, 336 h
Method in brief: (§1)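 M. tuberculosis strains (H37Rv and clinical MDR/XDR isolates) tested by microdilution in Šula's semisynthetic medium. Compounds were dissolved in DMSO and tested at 32 to 0.03 µM in twofold steps. Inoculum was a 1.0 McFarland suspension diluted 10-3. Plates were incubated at 37 °C and read at 14 and 21 days.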

[2] = Cytotoxicity against human A431 cells assessed as cell viability at 30 uM after 48 hrs by CellTiter 96 aqueous one solution assay relative to control; format: cell-based, A-431; details: read-out: Activity
Method in brief: (§2)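 HepG2 (DMEM, 10% FBS, 1 mM pyruvate) or A431 (DMEM, 10% FBS) seeded 10,000 cells/well, 24 h at 37 °C, 5% CO2, then 30 µM compound for 48 h. MTS reagent 60 min, absorbance 490 nm, background subtracted; 0.1% DMSO vehicle = 100%, 10% SDS = 0% viability.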

[3] = test system: Mycobacterium kansasii; experiment: Antimycobacterial activity against Mycobacterium kansasii CNCTC My 235/80 after 21 days; format: functional; details: CNCTC My 235/80, 504 h
Method in brief: (§3)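 Microdilution in Šula's semisynthetic medium; compounds in DMSO at 32–0.03 µM. Inoculum from 1.0 McFarland suspension diluted 10-4. […] Isoniazid and rifampicin as reference drugs.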

[4] = test system: Klebsiella pneumoniae; experiment: Antibacterial activity against Klebsiella pneumoniae at highest concentration measured after 24 to 48 hrs by alamar blue dye based broth microdilution assay; format: functional, organism-based
[5] = test system: Mycobacterium avium; experiment: Antimycobacterial activity against Mycobacterium avium CNCTC My 330/88 after 21 days; format: functional; details: CNCTC My 330/88, 504 h
Method in brief: (§4)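 M. avium was tested by microdilution in Šula's semisynthetic medium, with compounds dissolved in DMSO and serially diluted from 1000 down to 1. Inoculum was a 1.0 McFarland suspension diluted 10-5. Plates were incubated at 37 °C and read at 14 and 21 days. […] Isoniazid and rifampicin served as standards.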

[6] = test system: Mycobacterium kansasii; experiment: Antimycobacterial activity against Mycobacterium kansasii 6509/96 after 14 days; format: functional; details: 6509/96, 336 h; method in brief: as §3
[7] = test system: Mycobacterium avium; experiment: Antimycobacterial activity against Mycobacterium avium CNCTC My 330/88 after 14 days; format: functional; details: CNCTC My 330/88, 336 h; method in brief: as §4
[8] = test system: Candida albicans; experiment: Antifungal activity against Candida albicans ATCC 24433 CCM 8320 at highest concentration measured after 24 to 48 hrs by alamar blue dye based broth microdilution assay; format: functional, organism-based
[9] = test system: Aspergillus flavus; experiment: Antifungal activity against Aspergillus flavus CCM 8363 at highest concentration measured after 24 to 48 hrs by alamar blue dye based broth microdilution assay; format: functional, organism-based
[10] = test system: Mycobacterium tuberculosis; experiment: Antimycobacterial activity against Mycobacterium tuberculosis H37Rv CNCTC My 331/88 after 14 days; format: functional; details: H37Rv CNCTC My 331/88, 336 h; method in brief: as §1
[11] = test system: Trichophyton interdigitale; experiment: Antifungal activity against Trichophyton interdigitale ATCC 9533 CCM 8377 at highest concentration measured after 72 to 120 hrs by alamar blue dye based broth microdilution assay; format: functional
[12] = test system: Mycobacterium kansasii; experiment: Antimycobacterial activity against Mycobacterium kansasii CNCTC My 235/80 after 14 days; format: functional; details: CNCTC My 235/80, 336 h; method in brief: as §3
[13] = test system: Enterococcus faecalis; experiment: Antibacterial activity against Enterococcus faecalis ATCC 29212 CCM 4224 at highest concentration measured after 24 to 48 hrs by alamar blue dye based broth microdilution assay; format: functional, organism-based
[14] = test system: Mycobacterium kansasii; experiment: Antimycobacterial activity against Mycobacterium kansasii 6509/96 after 21 days; format: functional; details: 6509/96, 504 h; method in brief: as §3
[15] = test system: Pseudomonas aeruginosa; experiment: Antibacterial activity against Pseudomonas aeruginosa ATCC 27853 CCM 3955 at highest concentration measured after 24 to 48 hrs by alamar blue dye based broth microdilution assay; format: functional, organism-based
[16] = test system: Candida tropicalis; experiment: Antifungal activity against Candida tropicalis ATCC 750 CCM 8264 at highest concentration measured after 24 to 48 hrs by alamar blue dye based broth microdilution assay; format: functional, organism-based
[17] = test system: Pichia kudriavzevii; experiment: Antifungal activity against Candida krusei ATCC 6258 CCM8271 at highest concentration measured after 24 to 48 hrs by alamar blue dye based broth microdilution assay; format: functional, organism-based
[18] = test system: Staphylococcus epidermidis; experiment: Antibacterial activity against Staphylococcus epidermidis at highest concentration measured after 24 to 48 hrs by alamar blue dye based broth microdilution assay; format: functional, organism-based
[19] = test system: Aspergillus fumigatus; experiment: Antifungal activity against Aspergillus fumigatus ATCC 204305 at highest concentration measured after 24 to 48 hrs by alamar blue dye based broth microdilution assay; format: functional, organism-based
[20] = test system: Mycobacterium tuberculosis; experiment: Antimycobacterial activity against Mycobacterium tuberculosis H37Rv CNCTC My 331/88 after 21 days; format: functional; details: H37Rv CNCTC My 331/88, 504 h; method in brief: as §1
[21] = test system: Staphylococcus aureus; experiment: Antibacterial activity against Staphylococcus aureus subsp. aureus ATCC 29213 CCM 4223 at highest concentration measured after 24 to 48 hrs by alamar blue dye based broth microdilution assay; format: functional, organism-based
[22] = test system: Serratia marcescens; experiment: Antibacterial activity against Serratia marcescens at highest concentration measured after 24 to 48 hrs by alamar blue dye based broth microdilution assay; format: functional, organism-based
[23] = test system: A-431; experiment: Cytotoxicity against human A431 cells assessed as reduction in cell viability after 48 hrs by CellTiter 96 aqueous one solution assay; format: cell-based; details: A-431, 48 h
[24] = test system: Staphylococcus aureus; experiment: Antibacterial activity against methicillin-resistant Staphylococcus aureus subsp. aureus ATCC 43300 CCM 4750 at highest concentration measured after 24 to 48 hrs by alamar blue dye based broth microdilution assay; format: functional, organism-based
[25] = test system: Escherichia coli; experiment: Antibacterial activity against Escherichia coli ATCC 25922 CCM 3954 at highest concentration measured after 24 to 48 hrs by alamar blue dye based broth microdilution assay; format: functional, organism-based
[26] = Cytotoxicity against human HepG2 cells assessed as cell viability at 30 uM after 48 hrs by CellTiter 96 aqueous one solution assay relative to control; format: cell-based; details: read-out: Activity; method in brief: as §2
[27] = test system: Mycobacterium kansasii; experiment: Antimycobacterial activity against Mycobacterium kansasii 6509/96 after 7 days; format: functional; details: 6509/96, 168 h; method in brief: as §3
[28] = test system: Mycobacterium kansasii; experiment: Antimycobacterial activity against Mycobacterium kansasii CNCTC My 235/80 after 7 days; format: functional; details: CNCTC My 235/80, 168 h; method in brief: as §3
[29] = test system: Lichtheimia corymbifera; experiment: Antifungal activity against Lichtheimia corymbifera CCM 8077 at highest concentration measured after 24 to 48 hrs by alamar blue dye based broth microdilution assay; format: functional, organism-based
[30] = test system: HepG2; experiment: Cytotoxicity against human HepG2 cells assessed as reduction in cell viability after 48 hrs by CellTiter 96 aqueous one solution assay; format: cell-based; details: HepG2, 48 h
[31] = test system: Candida parapsilosis; experiment: Antifungal activity against Candida parapsilosis ATCC 22019 CCM 8260 at highest concentration measured after 24 to 48 hrs by alamar blue dye based broth microdilution assay; format: functional, organism-based

Compound | MIC99 [3] [µM] | MIC99 [5] [µM] | MIC99 [6] [µM] | MIC99 [7] [µM] | MIC99 [10] [µM] | MIC99 [12] [µM] | MIC99 [14] [µM] | MIC99 [20] [µM] | MIC99 [27] [µM] | MIC99 [28] [µM] | MIC99 [1] [µM] | further results
GENTAMICIN |  |  |  |  |  |  |  |  |  |  |  | MIC>99 [1]: > 8 µM
O=[N+]([O-])c1cc(-c2nnc(SCc3ccc(Cl)cc3)n2Cc2ccccc2)cc(C(F)(F)F)c1 | 0.5 (≈ 0.252 µg/mL) | 250 (≈ 126 µg/mL) | 0.5 (≈ 0.252 µg/mL) | 250 (≈ 126 µg/mL) | 0.5 (≈ 0.252 µg/mL) | 0.5 (≈ 0.252 µg/mL) | 0.5 (≈ 0.252 µg/mL) | 0.5 (≈ 0.252 µg/mL) | 0.5 (≈ 0.252 µg/mL) | 0.5 (≈ 0.252 µg/mL) |  | viability at 48 h, 30 µM [2]: 121%; Activity [4]: inactive; Activity [8]: inactive; Activity [9]: inactive; Activity [11]: inactive; Activity [13]: inactive; Activity [15]: inactive; Activity [16]: inactive; Activity [17]: inactive; Activity [18]: inactive; Activity [19]: inactive; Activity [21]: inactive; Activity [22]: inactive; IC50 [23]: > 30 µM; Activity [24]: inactive; Activity [25]: inactive; viability at 48 h, 30 µM [26]: 68%; Activity [29]: inactive; IC50 [30]: > 30 µM; Activity [31]: inactive
CN[C@@H]1[C@H](O[C@H]2[C@H](O[C@H]3[C@H](O)[C@@H](O)[C@H](N=C(N)N)[C@@H](O)[C@@H]3N=C(N)N)O[C@@H](C)[C@]2(O)C=O)O[C@@H](CO)[C@H](O)[C@H]1O [STREPTOMYCIN] |  |  |  |  |  |  |  |  |  |  | > 32 | 
CO[C@H]1/C=C/O[C@@]2(C)Oc3c(C)c(O)c4c(O)c(c(/C=N/N5CCN(C)CC5)c(O)c4c3C2=O)NC(=O)/C(C)=C\C=C\[C@H](C)[C@H](O)[C@@H](C)[C@@H](O)[C@@H](C)[C@H](OC(C)=O)[C@@H]1C [RIFAMPIN] | 0.25 (≈ 0.206 µg/mL) | 62 (≈ 51 µg/mL) | 0.25 (≈ 0.206 µg/mL) | 32 (≈ 26.3 µg/mL) | 0.25 (≈ 0.206 µg/mL) | 0.25 (≈ 0.206 µg/mL) | 0.25 (≈ 0.206 µg/mL) | 0.25 (≈ 0.206 µg/mL) | 0.125 (≈ 0.103 µg/mL) | 0.125 (≈ 0.103 µg/mL) | > 8 | 
NCC[C@H](O)C(=O)N[C@@H]1C[C@H](N)[C@@H](O[C@H]2O[C@H](CN)[C@@H](O)[C@H](O)[C@H]2O)[C@H](O)[C@H]1O[C@H]1O[C@H](CO)[C@@H](O)[C@H](N)[C@H]1O [AMIKACIN] |  |  |  |  |  |  |  |  |  |  | > 32 | 
